# Source: the EternaBench riboswitch data
# System: MS2 coat protein
# Experiment: apparent Kd, MS2 coat protein; higher = weaker binding; RNA-MaP array; FMN 200 µM where present
# Method in brief: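 Designs were transcribed by stalled E. coli RNA polymerase on Illumina sequencing-chip clusters. They were titrated with SNAP-549-labelled MS2 coat protein from 0.7 or 1.5 nM, doubling to 3 µM, in 100 mM Tris-HCl pH 7.5, 80 mM KCl, 4 mM MgCl2, BSA, DTT, yeast tRNA and Tween-20, without and then with constant ligand. The apparent Kd is the median of filtered per-cluster fits after normalisation of green signal to red-channel RNA signal and control-cluster median Fmax.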
# [1] = designed as: ON switch for flavin mononucleotide, no ligand
# [2] = ligand present: flavin mononucleotide, designed as: ON switch for flavin mononucleotide
# [3] = designed as: OFF switch for flavin mononucleotide, no ligand
# [4] = ligand present: flavin mononucleotide, designed as: OFF switch for flavin mononucleotide
Sequence,apparent Kd [1],apparent Kd [2],apparent Kd [3],apparent Kd [4]
GCGCAAGCAUGAGGAUAUUUAUUAAAUAAUAAUAAAGAAGGCAUGUCAAAUGACAUGAGGAUCACCCAUGUUGGCAAAAUGCGC,45.9 nM,9.77 nM,–,–
UGUUGUAUUACAGGAUAUCUAUUAUUUUUAUAUAGAGAAGGGUAUUCACAUGAGGAUCACCCAUGUAUAUACGAGGAAGUUGUG,37.2 nM,40.8 nM,–,–
AAAGAGCGAGGAUAUACAUGAGGAUCACCCAUGUGAAGAUGCAUGGUCUGAACGUCUGGUAGAAGGCGUAUGAA,–,–,161 nM,182 nM
AAUAACAGAGGAUAUACUGUUUUAUGUAUUUAUUAUUUUGAACAUGAGGAUCACCCAUGUAGAAGGCUGAUUGA,–,–,35.6 nM,31.6 nM
GAAGCACGCAUUAACAUGAGGAUCACCCAUGUCAAAAGACGUGAGGAUAUGGAUCUGAAGAAGAUCCAGAAGGCACCGUGCUAA,8.41 nM,5.3 nM,–,–
GUGGUAUUCGUAGGAUAUCCGUCGCCACCGUGUGGAGAAGGACGAACAUGAGGAUCACCCAUGUAUCAUGGUGUGGACGUUGUC,–,–,80.2 nM,88.4 nM
GCAGCACUGUAGAACAUGAGGAUCACCCAUGUCGAUUGUUAUGAGGAUAUGCAUCGUAUGAAGAUGCAGAAGGCAUUGUGCUGC,5.59 nM,5.16 nM,–,–
AUUAUGACCGAGUUAUACUUCUAAACAUGAGGAUCACCCAUGUAGGAUAUCAGCACGAUAAGUGCUGAGAAGGACAUCUCGGUC,–,–,13.7 nM,14.6 nM
AGGGAUAAAGGAUAUACAUGAGGAUCACCCAUGUUGAGGAAAGUGAGAGGUGGCGAUAGUAGAAGGUUAGGUGG,–,–,92.6 nM,70.1 nM
AAGGAGUGAGGAUAUGCGCGGGCACGCUCUAAAUAAGAAAGACAUGAGGAUCACCCAUGUAGAAGGCACAAUAA,–,–,19.9 nM,32.5 nM
GCUGUCGCAUGAGGAUAUGGUCAGCUUUGCUGACCAGAAGGCAUGUCAAUAGACAUGAGGAUCACCCAUGUAGUUAAGACAGCA,717 nM,49.2 nM,–,–
AGGAAGUGAGGAUAUGCAGCAGCUAGUGGACGCUAGCGCAUGUAGAAGGCACAUGAGGAUCACCCAUGUUUAAA,–,–,32.1 nM,36.2 nM
UAAACGUUCUAGAAGGUGCUUUUGUUAAACAAGCAAGGAUAUAGACAUGAGGAUCACCCAUGUCUUUUAGACAUCGACAUACUU,–,–,6.9 nM,8.03 nM
AUUUGACACGUAGGAUAUCGCUUAAAUUUAACACGAGAAGGACGAACAUGAGGAUCACCCAUGUAUCAUGGAGUAGAUAAUUUG,–,–,115 nM,329 nM
CACCCUGAUGUCAGGAUAUGCGCGUCGCGCCUCGAGCAGAAGGGACAUGAGGAUCACCCAUGUUGUCUCUUGGG,–,–,48.9 nM,98.7 nM
GCACUUACGUUAGGAUAUGGAUCGGAAAACGAUCCAGAAGGAAUAUGGGAACAUGAGGAUCACCCAUGUUCCUCAGACAAGUGC,67.7 nM,35.1 nM,–,–
CGAUAGGACAGAGGAUAUACACAUGAGGAUCACCCAUGUAAUUACAAUUCUUGUGGUUCUUCCAUGUAGAAGGCUGUCCUAUCG,–,–,113 nM,335 nM
CCUCAGUAAGGAUAUCAGCUUAUGGAGGUGGUAAUGAGAGCUGAGAAGGUACAUGAGGAUCACCCAUGUUAGUU,–,–,57 nM,102 nM
CCUAUGUGAGGAUAUCACUGGUCUUUUCAUUGGAUGAUUAGUGAGAAGGCACAUGAGGAUCACCCAUGUCGGUG,–,–,28.9 nM,24.2 nM
AAAAUCGAAGGAUAUACAUAUCCUUUAGCGGCAAUGCCGCGACAUGAGGAUCACCCAUGUAGAAGGUCGUAAAA,–,–,27.6 nM,31.5 nM
UUGUUUUUUGAGGAUAUGCGACGUUUUUUCGUCGUAGAAGGCGAUACAUGAGGAUCACCCAUGUUUAUGGGCAU,–,–,124 nM,169 nM
GGGCUUUGGGAGAAGGUACAUUAAAUUAGUUUAACAUGAGGAUCACCCAUGUAAGGAUAUCCCAUCUUGUAUUAUUAUACAGCC,–,–,11 nM,13.3 nM
GGGUACAUCGGAGGAUAUCAUGUAAAUACAUGAGGAUCACCCAUGUCGAUGGAGACAUCGGAGAUUGAGAAGGCCCAUGUACCG,199 nM,10.8 nM,–,–
UGUCGGAGCAGAGGAUAUUACAUGAGGAUCACCCAUGUAUGAACCAAUAGCUGGAGACAGCAAUGUAAGAAGGCUGCUCCGACA,–,–,12.2 nM,171 nM

Sequence,apparent Kd [1],apparent Kd [2],apparent Kd [3],apparent Kd [4]
GGUCCGCACUAGAAGGGUGACAUGAGGAUCACCCAUGUGCACUUCCGCUCUUAGCGGAAAGUGCCACAGGAUAUAGUGUGGAUU,80.6 nM,20.3 nM,–,–
GUCGUGUGAGGAUAUGCACGAGUGACAGGGAGGCUGUCACAGCAGAAGGUACAUGAGGAUCACCCAUGUGAAAU,–,–,29.1 nM,24.2 nM
CGCUACAUGAGGAUCACCCAUGUACUAACUUGCACGUGAACGAGAAGGCCACAGCAACCCUGCGUGGAGGAUAUCGUGGUGCCA,8.49 nM,7.48 nM,–,–
GAUUAACAUGAGGAUCACCCAUGUGAGGAUAUGGACUGGCUCACUUUCCGAUUCGAGUCUAGAAGGCGCAUCUU,–,–,32.8 nM,35.2 nM
AACAGGUGAGGAUAUCGAACAACAACAACAACAACAACAAACGAGAAGGCACAUGAGGAUCACCCAUGUAAGAA,–,–,20 nM,17.5 nM
GCAAUAGCAUGAGGAUAUGCUGGAGUUUAGACAGCAGAAGGCAUGUCAUAAGACAUGAGGAUCACCCAUGUAAUUACAAUAGCA,57.8 nM,10.4 nM,–,–
UGGUACUAGGGAGGAUAUGGGAAGAUACAUGAGGAUCACCCAUGUUUGAGAAUGCCGAGAGGCAACUAGAAGGCCCUAGUACCU,430 nM,18.1 nM,–,–
GGAUAGGACAGAGGAUAUACGUGCUGGAGAUACUAGCAAAAUUUCCUCACAUGAGGAUCACCCAUGUAGAAGGCUGUCCUAUCG,–,–,32.6 nM,478 nM
AUUUCGUUAGCAGGAUAUGGACAGGCCUGUCCGUAUUGAGUCAGUAACAUGAGGAUCACCCAUGUCCAGAAGGGCUCGAAGUAU,–,–,7.83 nM,15.3 nM
GUACGGAAGGAGAAGGGCUAGGAGGUCCAGUUUAUGUGUGUUGCAACAUGAGGAUCACCCAUGUAGCAGGAUAUCCUUUGUACA,–,–,85.6 nM,177 nM
GGCUCUAGAGGAUAUACAAACUGAUCCUCAGAGCGCCGGCUACAUGAGGAUCACCCAUGUAGAAGGUUGGAGUC,–,–,15.6 nM,13.1 nM
GAUUGACAUGAGGAUCACCCAUGUGAGGAUAUCGGCCGGACCUUGUUAGCUUCCAUCGCGAGAAGGCACAUAGG,–,–,28.1 nM,37.1 nM
GGGUACGUUUCGUAGCAGUGUCAUCGAGAAGGCCCUGACAUGAGGAUCACCCAUGUUGUUACAUGGGAGGAUAUCGAUGAUGGG,48.4 nM,8.12 nM,–,–
AUUGAUAGCACAGGAUAUUGAGAUUUGAAUUGACAAGAAGGGUGUACAUGAGGAUCACCCAUGUAAUGGCUGCCUCGUUGAUUA,–,–,57.8 nM,132 nM
CCAUCGAGUGUGAGGAUAUGCUGUUCCUUGGAGCAGCAGAAGGCACAUGAGGAUCACCCAUGUGGAUACGGUGG,–,–,34.3 nM,251 nM
AGCAUGUUUACAUGAGGAUCACCCAUGUUUUUUAAGGAUAUCAGAAGGUACAUUUUGAGUUAGAGUAAGGAUAUGAUAUAUGCG,11.9 nM,8.82 nM,–,–
AUACGUGAGAAGGAUAUCACUCGCCAGAGGCGAUGAGAAGGUUUCACAUGAGGAUCACCCAUGUGCUCUUCUAG,–,–,32 nM,75.1 nM
UGUCGGAGCAGAGGAUAUUACAUGAGGAUCACCCAUGUAUUAACCAAUAGCUGGAAACAGCAAUGUAAGAAGGCUGCUCCGACA,–,–,5.11 nM,7.87 nM
UGUAUGGACAGAGGAUAUGCCGAUAGGAUCUACUAUCGAAGAAUCCUCACAUGAGGAUCACCCAUGUAGAAGGCUGUUCAUACU,–,–,8.2 nM,34.1 nM
GAAUUCGCAUGAGGAUAUGCACUCAUUUCAUGUGCAGAAGGUAUAACAUUAGACAUGAGGAUCACCCAUGUAUUGGUCAUUAAC,13.7 nM,12.1 nM,–,–
CGCAAGUAUACAUGAGGAUCACCCAUGUAAGAUAGGGUAAUCAGAAGGUACAAUUAGAGAUAGAGUAAGGAUAUGAAAUUUGCG,358 nM,94.5 nM,–,–
AAAAAAUGAGGAUAUACAUGAAAAAAAAAAAAAAAAAAAAAACAUGAGGAUCACCCAUGUAGAAGGCGUAAAAA,–,–,51.2 nM,41.4 nM
UAAUAUUUAUGAUAUUAUUACAUUAGAAGGCUAGACAUGUGGAUACAUGAGGAUCACCCAUGUAUAGAGGAUAUAGACAUAUAG,–,–,25.8 nM,42.6 nM
GCCAUCGCAUGAGGAUAUGCUCCGGUUUCCGGAGCAGAAGGCAUGUCAUAAAACAUGAGGAUCACCCAUGUAGUUAAGAUGGCA,8.86 nM,5.18 nM,–,–
